From PMC3751212 (Clinical Drug Investigation, 2013)
Like-named read-outs stand apart in the source and are kept apart here.

How the values were obtained:
[1] = format: in vivo, human; settings: for CL renal / AUC(0-inf) / Cmax / Tmax / AUC(0-t) / CL/F / Vd/F / half-life / k el: human, 20 mg; for CL renal: plasma and urine, CLR; for AUC(0-inf) / Cmax / Tmax / AUC(0-t) / CL/F / Vd/F / half-life / k el: plasma; for AUC(0-t): AUClast, fasted, n = 6; for CL/F: CLP/F; for Vd/F: Vz/F; for half-life: t½β; for k el: λz
Summary of the method: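 Single oral 20 mg tablet given fasted (8–10 h) to groups of six subjects stratified by iothalamate GFR (>80, 50–80, 30–50, ≤30 mL/min/1.73 m2). Heparinised blood was drawn pre-dose and 0.25–72 h post-dose; plasma was spun at 1,500×g, 4–8 °C, then frozen. AUClast used the trapezoidal rule, AUC∞ = AUClast + Clast/ke, and CLP/F = dose/AUC∞. Ratios to the healthy group came from ln-transformed ANOVA least-squares means with 90 % CI.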

[2] = tested on: organic anion transporter 3 (OAT3); settings: cited from earlier work
Safety evaluations = format: in vivo, human
Summary of the method: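 Four groups (n = 6) were assigned by iothalamate GFR: >80, 50–80, 30–50 and ≤30 mL/min/1.73 m2. Each subject took one oral 20 mg tablet with 200 mL water after an 8–10 h fast. ECG (12-lead) was recorded pre-dose, 1 and 24 h, with QTcF and QTcB. Vital signs were taken daily. Hematology, biochemistry and urinalysis were done at screening, pre-dose and 72 h. AEs were coded by MedDRA 11.0, and results summarised descriptively.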

[3] = tested on: histamine receptor subtypes H2, H3, and H4; settings: at a high concentration; cited from earlier work
[4] = tested on: 30 other receptors (including muscarinic receptors); settings: at a high concentration; cited from earlier work
[5] = tested on: organic cation transporter 2 (OCT2); settings: cited from earlier work
histamine H1 receptor = settings: animal tissues with a high density of H1 receptors; cited from earlier work
[6] = single 80 mg oral dose; 95 % CI 3,174.7–6278.4; cited from earlier work
[7] = doses up to 40 mg; cited from earlier work
[8] = tested on: organic anion transporter 1 (OAT1); settings: cited from earlier work
[9] = tested on: human breast cancer resistance protein (BCRP); settings: cited from earlier work
[10] = Urine concentrations / urinary excretion of bilastine after a single oral dose; format: in vivo, human; settings: for Urine concentrations of bilastine: mean ± SD
Summary of the method: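 Subjects were grouped by iothalamate GFR (n = 6 each) and received one fasted oral 20 mg tablet. Urine was pooled over 0–12, 12–24, 24–48 and 48–72 h post-dose and kept refrigerated during each interval. Total volume was measured per interval, and aliquots were stored at −20 °C. Ae is the total unchanged drug over the whole collection, and CLR = Ae/AUC over a defined period.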

[11] = compared among the renal impairment groups; cited from earlier work
[12] = cited from earlier work
[13] = group 2: mild vs group 1: healthy
[14] = group 3: moderate vs group 1: healthy
[15] = group 4: severe vs group 1: healthy
[16] = po, Group 1: healthy, single oral 20 mg, mean ± SD
[17] = po, Group 2: mild, single oral 20 mg, mean ± SD
[18] = po, Group 3: moderate, single oral 20 mg, mean ± SD
[19] = po, Group 4: severe, single oral 20 mg, mean ± SD
[20] = oral, geometric LS mean, Test group 2: mild, ANOVA
[21] = oral, geometric LS mean, Test group 4: severe, ANOVA

With `CCOCCn1c(C2CCN(CCc3ccc(C(C)(C)C(=O)O)cc3)CC2)nc2ccccc21` [bilastine, 2-[4-(2-(4-(1-(2-ethoxyethyl)-1H-benzimidazol-2-yl)piperidin-1-yl)ethyl)phenyl]-2-methylpropionic acid] the Clast ([1]; Group 1: healthy, single oral 20 mg, mean ± SD) was 0.0003 ± 0.0001 µg/mL, the Clast ([1]; Group 2: mild, single oral 20 mg, mean ± SD) was 0.0008 ± 0.0003 µg/mL and the Clast ([1]; Group 3: moderate, single oral 20 mg, mean ± SD) was 0.0004 ± 0.0001 µg/mL. The Clast ([1]; Group 4: severe, single oral 20 mg, mean ± SD) was 0.0015 ± 0.0011 µg/mL, the “amount in the plasma after 24 h relative to Cmax” value ([1]; all the groups, single oral 20 mg) was “less than 5 % of the Cmax” and the “AUClast, geometric mean ratio” value [1, 13] was 1.34. The “AUC∞, geometric mean ratio” value [1, 13] was 1.36, the “Cmax, geometric mean ratio” value [1, 13] was 1.24 and the “tmax, difference of median values” [1, 13] was 0.00. The “AUClast, geometric mean ratio” value [1, 14] was 1.94, the “AUC∞, geometric mean ratio” value [1, 14] was 1.94 and the “Cmax, geometric mean ratio” value [1, 14] was 2.00. The “tmax, difference of median values” [1, 14] was 0.75, the “AUClast, geometric mean ratio” value [1, 15] was 2.11 and the “AUC∞, geometric mean ratio” value [1, 15] was 2.15. For the same molecule, the “Cmax, geometric mean ratio” value [1, 15] was 1.59, the “tmax, difference of median values” [1, 15] was 0.00 and the CL renal [1, 16] was 145 mL/min. It also gave a CL renal [1, 17] of 116 mL/min, a CL renal [1, 18] of 91.5 mL/min and a CL renal [1, 19] of 67.2 mL/min. It also gave an AUC(0-inf) [1, 20] of 0.959 µg·h/mL, an AUC(0-inf) [1, 21] of 1.51 µg·h/mL and a Cmax [1, 20] of 0.167 µg/mL. For the same molecule, the Cmax [1, 21] was 0.214 µg/mL, the Tmax ([1]; oral, median, Reference (group 1: healthy)) was 1.5 h and the Tmax ([1]; oral, median, Test group 2: mild) was 1.5 h. The Tmax ([1]; oral, median, Test group 3: moderate) was 2.25 h, the Tmax ([1]; oral, median, Test group 4: severe) was 1.5 h and the AUC(0-t) ([1]; po, Group 1: healthy (GFR >80), single oral 20 mg, mean ± SD) was 0.733 ± 0.26 µg·h/mL. It also gave an AUC(0-t) ([1]; po, Group 2: mild renal insufficiency (GFR 50–80), single oral 20 mg, mean ± SD) of 0.947 ± 0.148 µg·h/mL, an AUC(0-t) ([1]; po, Group 3: moderate renal insufficiency (GFR 30–50), single oral 20 mg, mean ± SD) of 1.38 µg·h/mL and an AUC(0-t) ([1]; po, Group 4: severe renal insufficiency (GFR ≤30), single oral 20 mg, mean ± SD) of 1.65 µg·h/mL. It also gave an AUC(0-inf) [1, 16] of 0.737 ± 0.261 µg·h/mL, an AUC(0-inf) [1, 17] of 0.967 ± 0.14 µg·h/mL and an AUC(0-inf) [1, 18] of 1.38 µg·h/mL. For the same molecule, the AUC(0-inf) [1, 19] was 1.71 µg·h/mL, the CL/F [1, 16] was 495 mL/min and the CL/F [1, 17] was 351 mL/min. It also gave a CL/F [1, 18] of 248 mL/min, a CL/F [1, 19] of 271 mL/min and a Cmax [1, 16] of 0.144 ± 0.0578 µg/mL. For the same molecule, the Cmax [1, 17] was 0.172 ± 0.045 µg/mL, the Cmax [1, 18] was 0.271 ± 0.0304 µg/mL and the Cmax [1, 19] was 0.229 ± 0.0818 µg/mL. For the same molecule, the Vd/F [1, 16] was 383 ± 122 L, the Vd/F [1, 17] was 462 ± 244 L and the Vd/F [1, 18] was 223 ± 55.7 L. The Vd/F [1, 19] was 351 ± 193 L, the Tmax ([1]; po, Group 1: healthy, single oral 20 mg, median (range)) was 1.5 h and the Tmax ([1]; po, Group 2: mild, single oral 20 mg, median (range)) was 1.5 h. It also gave a Tmax ([1]; po, Group 3: moderate, single oral 20 mg, median (range)) of 2.25 h, a Tmax ([1]; po, Group 4: severe, single oral 20 mg, median (range)) of 1.5 h and a half-life [1, 16] of 9.26 ± 2.79 h. For the same molecule, the half-life [1, 17] was 15.1 ± 7.66 h, the half-life [1, 18] was 10.5 ± 2.34 h and the half-life [1, 19] was 18.4 ± 11.4 h. It also gave a k el [1, 16] of 2.21e-05 s⁻¹, a k el [1, 17] of 1.65e-05 s⁻¹ and a k el [1, 18] of 1.92e-05 s⁻¹. For the same molecule, the k el [1, 19] was 1.39e-05 s⁻¹, the “substrate of OAT3” value [2] was “not a substrate” and the tolerability (Safety evaluations; 20 mg oral dose, healthy and renally impaired subjects) was “well-tolerated”. The “subjects with outlier ECG results” value (Safety evaluations; all 24 subjects, single oral 20 mg) was 20.8%, the “subjects with outlier ECG results” value (Safety evaluations; each of the mild, moderate, and severe impairment groups) was 16.7% and the “subjects with outlier ECG results” value (Safety evaluations; healthy group) was 33.3%. For the same molecule, the “mean blood glucose concentration” value (Safety evaluations; mildly impaired group, end of study, reference range 60–115 mg/dL) was 120.8 mg/dL, the “affinity for histamine receptor subtypes H2, H3, and H4” value [3] was “does not show affinity” and the “affinity for 30 other receptors” value [4] was “does not show affinity”. The “substrate of OCT2” value [5] was “not a substrate”, the “affinity for H1 receptors relative to cetirizine” value (histamine H1 receptor) was “three times higher” and the “affinity for H1 receptors relative to fexofenadine” value (histamine H1 receptor) was “five times higher”. For the same molecule, the “AUC∞, mean estimated exposure (safety margin)” value [6] was 4,225.6 ng·h/mL, the “sedative or psychomotor effects” value [7] was “No sedative or psychomotor effects were detected” and the “substrate of OAT1” value [8] was “not a substrate”. The “substrate of BCRP” value [9] was “not a substrate”, the “Urine concentrations of bilastine” value ([10]; 0–12 h, Group 1: healthy, single oral 20 mg) was 4,387.5 ± 3,358.4 ng/mL and the “Urine concentrations of bilastine” value ([10]; 0–12 h, Group 2: mild) was 4,824.1 ± 2,073.0 ng/mL. The “Urine concentrations of bilastine” value ([10]; 0–12 h, Group 3: moderate) was 7,184.3 ± 3,843.4 ng/mL, the “Urine concentrations of bilastine” value ([10]; 0–12 h, Group 4: severe) was 3,469.8 ± 2,066.2 ng/mL and the “Urine concentrations of bilastine” value ([10]; 12–24 h, Group 1: healthy) was 531.7 ± 342.0 ng/mL. The “Urine concentrations of bilastine” value ([10]; 12–24 h, Group 2: mild) was 597.7 ± 159.2 ng/mL, the “Urine concentrations of bilastine” value ([10]; 12–24 h, Group 3: moderate) was 472.9 ± 221.9 ng/mL and the “Urine concentrations of bilastine” value ([10]; 12–24 h, Group 4: severe) was 813.0 ± 567.5 ng/mL. The “Urine concentrations of bilastine” value ([10]; 24–48 h, Group 1: healthy) was 103.4 ± 38.6 ng/mL, the “Urine concentrations of bilastine” value ([10]; 24–48 h, Group 2: mild) was 159.3 ± 43.3 ng/mL and the “Urine concentrations of bilastine” value ([10]; 24–48 h, Group 3: moderate) was 126.7 ± 81.1 ng/mL. The “Urine concentrations of bilastine” value ([10]; 24–48 h, Group 4: severe) was 260.4 ± 212.1 ng/mL, the “Urine concentrations of bilastine” value ([10]; 48–72 h, Group 1: healthy) was 20.9 ± 10.0 ng/mL and the “Urine concentrations of bilastine” value ([10]; 48–72 h, Group 2: mild) was 49.3 ± 40.7 ng/mL. The “Urine concentrations of bilastine” value ([10]; 48–72 h, Group 3: moderate) was 30.3 ± 7.4 ng/mL, the “Urine concentrations of bilastine” value ([10]; 48–72 h, Group 4: severe) was 97.8 ± 69.3 ng/mL and the “time by which urinary excretion was essentially complete” value ([10]; single oral 20 mg, most excreted in the first 12 h) was “up to 72 h”. For the same molecule, the plasma protein binding [11] was “comparable values were found among the renal impairment groups” and the metabolism [12] was “not metabolized”.
